ChEMBL document CHEMBL4145606, “Microcystins Containing Doubly Homologated Tyrosine Residues from a Microcystis aeruginosa Bloom: Structures and Cytotoxicity” (J Nat Prod, 2018)
Starred links: 1 amine or outer side, 2 acyl side, 3 side chain; linkers in the order of their positions; H or OH if unused. Positions of bridges follow the written chain, without caps; N, C: chain ends. Non-standard residues stand in square brackets, D forms with d. Residues, ends and D or L forms follow the SMILES beside them. Adda = CO[C@@H](Cc1ccccc1)[C@@H](C)/C=C(C)/C=C/[C@H](N[*:1])[C@H](C)C(=O)[*:2]; dAsp(3S-Me) = C[C@H](C(=O)[*:3])[C@@H](N[*:1])C(=O)[*:2]; d(γGlu) = O=C(O)[C@@H](CCC(=O)[*:2])N[*:1]; NMeDha = C=C(NC)C(=O)O

Legend:
[1] = system: HCT-116; experiment: Cytotoxicity against human HCT116 cells assessed as reduction in cell viability after 72 hrs by MTT assay; assay type: functional, cell-based
In short: (§1)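 Cells seeded in 96-well plates and incubated overnight at 37 °C. Treated with a range of concentrations (∼35 to 0.1 μM) for ∼72 h at 37 °C. Viability read by MTT assay. EC50 estimated from the dose-response curves.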

[2] = system: A549; experiment: Cytotoxicity against human A549 cells assessed as reduction in cell viability after 72 hrs by MTT assay; assay type: functional, cell-based; in short: as §1

Row | Structure (SMILES) | Activity [1] | EC50 [1] | Activity [2] | EC50 [2]
1 | C=C1C(=O)N[C@H](C)C(=O)N[C@@H](CCc2ccc(O)cc2)C(=O)N[C@@H](C(=O)O)[C@H](C)C(=O)N[C@@H](CCCc2ccc(O)cc2)C(=O)N[C@@H](/C=C/C(C)=C/[C@H](C)[C@H](Cc2ccccc2)OC)[C@H](C)C(=O)N[C@@H](C(=O)O)CCC(=O)N1C | Dose-dependent effect | 3.3 µM | Dose-dependent effect | 0.36 µM
2 | C=C1C(=O)N[C@H](C)C(=O)N[C@@H](CCCc2ccc(O)cc2)C(=O)N[C@@H](C(=O)O)[C@H](C)C(=O)N[C@@H](CCCNC(=N)N)C(=O)N[C@@H](/C=C/C(C)=C/[C@H](C)[C@H](Cc2ccccc2)OC)[C@H](C)C(=O)N[C@@H](C(=O)O)CCC(=O)N1C | – | > 35 µM | – | 18 µM
3 | C=C1C(=O)N[C@H](CC(C)C)C(=O)N[C@@H](CC(C)C)C(=O)N[C@@H](C(=O)O)[C@H](C)C(=O)N[C@@H](Cc2ccc(O)cc2)C(=O)N[C@@H](/C=C/C(C)=C/[C@H](C)[C@H](Cc2ccccc2)OC)[C@H](C)C(=O)N[C@@H](C(=O)O)CCC(=O)N1C (Y[Adda][d(γGlu)][NMeDha][dL]L[dAsp(3S-Me)]-OH; lactam N-7) | Dose-dependent effect | 11 µM | Dose-dependent effect | 1.3 µM
4 | C=C1C(=O)N[C@H](C)C(=O)N[C@@H](CC(C)C)C(=O)N[C@@H](C(=O)O)[C@H](C)C(=O)N[C@@H](CCCNC(=N)N)C(=O)N[C@@H](/C=C/C(C)=C/[C@H](C)[C@H](Cc2ccccc2)OC)[C@H](C)C(=O)N[C@@H](C(=O)O)CCC(=O)N1C [MICROCYSTIN-LR] (R[Adda][d(γGlu)][NMeDha][dA]L[dAsp(3S-Me)]-OH; lactam N-7) | – | 35 µM | – | > 35 µM
